Data as given in ChEMBL document CHEMBL4308910, “Metronidazole aryloxy, carboxy and azole derivatives: Synthesis, anti-tumor activity, QSAR, molecular docking and dynamics studies” (Bioorg Med Chem, 2019).
≈ marks a conversion by molar mass, not a printed value.

Assays:
[1] = tested on: A549; experiment: Cytotoxicity against human A549 cells after 24 hrs by MTT assay; type: functional, cell-based; conditions: A549, 24 h
Outline: (§1)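 Cells were grown in DMEM with 10% FBS and penicillin/streptomycin at 37 °C under 5% CO2. Seeding was 1×10^4 cells/well for A549 and MCF-7, or 1.2×10^4 cells/well for HT-29, followed by 24 h attachment. Compounds came from DMSO stocks diluted in serum-free DMEM, 0.1–1000 µg/mL, DMSO <0.5%, triplicate wells, 24 h. MTT (5 mg/mL stock in PBS) 3–4 h at 37 °C in dark; DMSO-solubilised A570. IC50 from 3 runs, mean ± S.E.M.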

[2] = tested on: HT-29; experiment: Cytotoxicity against human HT-29 cells after 24 hrs by MTT assay; type: functional, cell-based; conditions: HT-29, 24 h; outline: as §1
[3] = tested on: MCF7; experiment: Cytotoxicity against human MCF7 cells after 24 hrs by MTT assay; type: functional, cell-based; conditions: MCF7, 24 h; outline: as §1
[4] = tested on: A549; experiment: Induction of apoptosis in human A549 cells assessed as necrotic cells at 90 ug/mL after 16 hrs by propidium iodide/Annexin V/7-AAD staining-based flow cytometric analysis (reference value: 0.41%); type: functional
[5] = tested on: A549; experiment: Induction of apoptosis in human A549 cells assessed as early apoptotic cells at 90 ug/mL after 16 hrs by propidium iodide/Annexin V/7-AAD staining-based flow cytometric analysis (reference value: 0.01%); type: functional
[6] = tested on: A549; experiment: Induction of apoptosis in human A549 cells assessed as late apoptotic cells at 90 ug/mL after 16 hrs by propidium iodide/Annexin V/7-AAD staining-based flow cytometric analysis (reference value: 0.21%); type: functional
[7] = tested on: A549; experiment: Induction of apoptosis in human A549 cells assessed as viable cells at 90 ug/mL after 16 hrs by propidium iodide/Annexin V/7-AAD staining-based flow cytometric analysis (reference value: 99.37%); type: functional; conditions: A549, 16 h, read-out: Activity

| Structure (SMILES) | IC50 [1] | IC50 [2] | IC50 [3] | Activity [4] | Activity [5] | Activity [6] | viability at 90 µg/mL [7] |
| --- | --- | --- | --- | --- | --- | --- | --- |
| Cc1ncc([N+](=O)[O-])n1CCOC(=O)c1ccc(Br)cc1 | 194 µg/mL (≈ 548 µM) | 277 µg/mL (≈ 783 µM) | 271 µg/mL (≈ 766 µM) | – | – | – | – |
| Cc1nccn1CCn1c([N+](=O)[O-])cnc1C | 195 µg/mL (≈ 831 µM) | 142 µg/mL (≈ 604 µM) | 157 µg/mL (≈ 668 µM) | – | – | – | – |
| COc1ccccc1C(=O)OCCn1c([N+](=O)[O-])cnc1C | 289 µg/mL (≈ 947 µM) | 283 µg/mL (≈ 926 µM) | 447 µg/mL (≈ 1460 µM) | – | – | – | – |
| CN(Cc1cnc2nc(N)nc(N)c2n1)c1ccc(C(=O)N[C@@H](CCC(=O)O)C(=O)O)cc1 [METHOTREXATE] | 39.3 µg/mL (≈ 86.5 µM) | 47.8 µg/mL (≈ 105 µM) | 31.5 µg/mL (≈ 69.3 µM) | – | – | – | – |
| Cc1ccc(S(=O)(=O)OCCn2c([N+](=O)[O-])cnc2C)cc1 | 196 µg/mL (≈ 603 µM) | 328 µg/mL (≈ 1010 µM) | 160 µg/mL (≈ 491 µM) | – | – | – | – |
| Cc1ncc([N+](=O)[O-])n1CCOc1cccc([N+](=O)[O-])c1 | 108 µg/mL (≈ 371 µM) | 112 µg/mL (≈ 383 µM) | 71.7 µg/mL (≈ 245 µM) | – | – | – | – |
| Cc1ncc([N+](=O)[O-])n1CCOC(=O)c1ccco1 | 167 µg/mL (≈ 631 µM) | 287 µg/mL (≈ 1080 µM) | 207 µg/mL (≈ 779 µM) | – | – | – | – |
| Cc1cc(OCCn2c([N+](=O)[O-])cnc2C)ccc1Cl | 150 µg/mL (≈ 506 µM) | 159 µg/mL (≈ 537 µM) | 188 µg/mL (≈ 635 µM) | – | – | – | – |
| Cc1ncc([N+](=O)[O-])n1CCOc1ccc(F)c(Cl)c1 | 122 µg/mL (≈ 407 µM) | 199 µg/mL (≈ 664 µM) | 110 µg/mL (≈ 367 µM) | – | – | – | – |
| Cc1ncc([N+](=O)[O-])n1CCOc1ccc([N+](=O)[O-])cc1 | 110 µg/mL (≈ 378 µM) | 116 µg/mL (≈ 396 µM) | 127 µg/mL (≈ 433 µM) | – | – | – | – |
| Cc1ncc([N+](=O)[O-])n1CCOc1ccccc1[N+](=O)[O-] | 573 µg/mL (≈ 1960 µM) | 581 µg/mL (≈ 1990 µM) | 583 µg/mL (≈ 1990 µM) | – | – | – | – |
| Cc1ncc([N+](=O)[O-])n1CCn1ccnc1 | 240 µg/mL (≈ 1080 µM) | 115 µg/mL (≈ 518 µM) | 462 µg/mL (≈ 2090 µM) | – | – | – | – |
| Cc1ccc(C(=O)OCCn2c([N+](=O)[O-])cnc2C)cc1 | 184 µg/mL (≈ 636 µM) | 359 µg/mL (≈ 1240 µM) | 256 µg/mL (≈ 884 µM) | – | – | – | – |
| Cc1ncc([N+](=O)[O-])n1CCOc1ccc(C#N)cc1 | 79.8 µg/mL (≈ 293 µM) | 76.8 µg/mL (≈ 282 µM) | 83.2 µg/mL (≈ 306 µM) | 9.96% | 11.72% | 21.24% | 57.1% |
| Cc1ncc([N+](=O)[O-])n1CCO [METRONIDAZOLE] | 224 µg/mL (≈ 1310 µM) | 278 µg/mL (≈ 1620 µM) | 348 µg/mL (≈ 2030 µM) | – | – | – | – |
| Cc1ncc([N+](=O)[O-])n1CCOC(=O)c1ccccc1F | 170 µg/mL (≈ 578 µM) | 146 µg/mL (≈ 497 µM) | 262 µg/mL (≈ 895 µM) | – | – | – | – |
| Cc1ncc([N+](=O)[O-])n1CCOC(=O)c1ccccc1Cl | 255 µg/mL (≈ 823 µM) | 279 µg/mL (≈ 902 µM) | 380 µg/mL (≈ 1230 µM) | – | – | – | – |
| Cc1ncc([N+](=O)[O-])n1CCOc1ccccc1 | 107 µg/mL (≈ 435 µM) | 134 µg/mL (≈ 543 µM) | 106 µg/mL (≈ 430 µM) | – | – | – | – |
| Cc1cc(OCCn2c([N+](=O)[O-])cnc2C)ccc1F | 226 µg/mL (≈ 808 µM) | 140 µg/mL (≈ 503 µM) | 116 µg/mL (≈ 415 µM) | – | – | – | – |
| Cc1ncc([N+](=O)[O-])n1CCOc1ccc2ccccc2c1 | 96.1 µg/mL (≈ 323 µM) | 94.8 µg/mL (≈ 319 µM) | 64.9 µg/mL (≈ 218 µM) | 12.96% | 10.13% | 29.33% | 47.6% |
| Cc1ncc([N+](=O)[O-])n1CCn1nnc2ccccc21 | 701 µg/mL (≈ 2580 µM) | 538 µg/mL (≈ 1980 µM) | 384 µg/mL (≈ 1410 µM) | – | – | – | – |
| Cc1ncc([N+](=O)[O-])n1CCn1cnc2ccccc21 | 219 µg/mL (≈ 809 µM) | 148 µg/mL (≈ 546 µM) | 103 µg/mL (≈ 380 µM) | – | – | – | – |
| Cc1ncc([N+](=O)[O-])n1CCOc1ccccc1Cl | 574 µg/mL (≈ 2040 µM) | 552 µg/mL (≈ 1960 µM) | 378 µg/mL (≈ 1340 µM) | – | – | – | – |
| Cc1ncc([N+](=O)[O-])n1CCCl | 300 µg/mL (≈ 1580 µM) | 311 µg/mL (≈ 1640 µM) | 480 µg/mL (≈ 2530 µM) | – | – | – | – |
| COc1cccc(C(=O)OCCn2c([N+](=O)[O-])cnc2C)c1 | 281 µg/mL (≈ 921 µM) | 293 µg/mL (≈ 960 µM) | 428 µg/mL (≈ 1400 µM) | – | – | – | – |
| Cc1ncc([N+](=O)[O-])n1CCOc1ccc(Cl)c(Cl)c1 | 77.9 µg/mL (≈ 246 µM) | 109 µg/mL (≈ 344 µM) | 69.6 µg/mL (≈ 220 µM) | 26.27% | 5.73% | 61.15% | 6.85% |
| Cc1ncc([N+](=O)[O-])n1CCOC(=O)c1ccccc1 [METRONIDAZOLE BENZOATE] | 281 µg/mL (≈ 1020 µM) | 288 µg/mL (≈ 1050 µM) | 245 µg/mL (≈ 889 µM) | – | – | – | – |
| Cc1ncc([N+](=O)[O-])n1CCOc1ccc(F)cc1 | 129 µg/mL (≈ 487 µM) | 102 µg/mL (≈ 386 µM) | 85.8 µg/mL (≈ 324 µM) | – | – | – | – |
